In brackets after ≈: the same amount, converted by molar mass.
Tests used:
[1] = AUC (infinity) in mouse at 10 mg/kg, iv after 1 to 6 hrs by LC-MS/MS analysis; format: ADME, organism-based; design: dose 10 mg/kg, time infinity, route intravenous; conditions: in vivo
[2] = test system: Klebsiella pneumoniae; test: Inhibition of VIM-27/CTX-M-15/SHV-11/OXA-1 in Klebsiella pneumoniae CDC-0040 assessed as piperacillin antibacterial activity at 16 ug/ml after 16 to 20 hrs by CLSI-based microbroth dilution method
[3] = test system: Klebsiella pneumoniae; test: Inhibition of OXA-232/OXA-9/TEM-1A/CTX-M-15/OXA-1 in Klebsiella pneumoniae CDC-0066 assessed as meropenem antibacterial activity at 4 ug/ml after 16 to 20 hrs by CLSI-based microbroth dilution method (reference value: […] ug/ml)
[4] = test system: Klebsiella pneumoniae; test: Inhibition of VIM-4 in Klebsiella pneumoniae assessed as meropenem antibacterial activity at 4 ug/ml after 16 to 20 hrs by CLSI-based microbroth dilution method (Rvb >= […] ug/ml)
[5] = test system: Pseudomonas aeruginosa; test: Inhibition of KPC-2/PDC-42 in Pseudomonas aeruginosa CDC-0356 assessed as meropenem antibacterial activity at 4 ug/ml after 16 to 20 hrs by CLSI-based microbroth dilution method (reference value: […] ug/ml)
[6] = test system: Escherichia coli; test: Inhibition of NDM-1/CMY-6/OXA-1 in Escherichia coli CDC-0055 assessed as meropenem antibacterial activity at 4 ug/ml after 16 to 20 hrs by CLSI-based microbroth dilution method (reference value: […] ug/ml)
[7] = test system: Escherichia coli; test: Inhibition of NDM-1/CMY-6/OXA-1 in Escherichia coli CDC-0055 assessed as cefepime antibacterial activity at 8 ug/ml after 16 to 20 hrs by CLSI-based microbroth dilution method
Outline: (§1)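 MDR β-lactamase-producing Gram-negative clinical isolates. […] MIC was reported as the inhibitor concentration that restores the partner's antibacterial activity.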

[8] = test system: Klebsiella pneumoniae; test: Inhibition of VIM-27/CTX-M-15/SHV-11/OXA-1 in Klebsiella pneumoniae CDC-0040 assessed as meropenem antibacterial activity at 4 ug/ml after 16 to 20 hrs by CLSI-based microbroth dilution method
[9] = test system: Klebsiella pneumoniae ATCC BAA-1705; test: Inhibition of KPC-2 in Klebsiella pneumoniae ATCC BAA 1705 assessed as piperacillin antibacterial activity at 16 ug/ml after 16 to 20 hrs by CLSI-based microbroth dilution method (Rvb > […] ug/ml)
[10] = test system: Klebsiella pneumoniae; test: Inhibition of KPC-2/SHV12/TEM-1 in Klebsiella pneumoniae CDC-0361 assessed as cefepime antibacterial activity at 8 ug/ml after 16 to 20 hrs by CLSI-based microbroth dilution method (reference value: […] ug/ml)
[11] = Inhibition of bacterial VIM-2 using nitrocefin as substrate preincubated for 15 mins followed by susbtrate addition and measured after 10 mins by spectrophotometric method; design: species or system Bacteria
Outline: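 Purified β-lactamase inhibition. IC50 values are the average of duplicates unless otherwise indicated.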

[12] = test system: Klebsiella pneumoniae ATCC BAA-1705; test: Inhibition of KPC-2 in Klebsiella pneumoniae ATCC BAA 1705 assessed as cefepime antibacterial activity at 8 ug/ml after 16 to 20 hrs by CLSI-based microbroth dilution method; outline: as §1
[13] = Inhibition of bacterial OXA-48 using nitrocefin as substrate preincubated for 15 mins followed by susbtrate addition and measured after 10 mins by spectrophotometric method; design: species or system Bacteria
[14] = Inhibition of bacterial KPC-2 using imipenem as substrate preincubated for 15 mins followed by susbtrate addition and measured after 10 mins by spectrophotometric method; design: species or system Bacteria
[15] = test system: Pseudomonas aeruginosa; test: Inhibition of KPC-2/PDC-42 in Pseudomonas aeruginosa CDC-0356 assessed as cefepime antibacterial activity at 8 ug/ml after 16 to 20 hrs by CLSI-based microbroth dilution method (Rvb > […] ug/ml)
[16] = test system: Klebsiella pneumoniae; test: Inhibition of OXA-232/OXA-9/TEM-1A/CTX-M-15/OXA-1 in Klebsiella pneumoniae CDC-0066 assessed as cefepime antibacterial activity at 8 ug/ml after 16 to 20 hrs by CLSI-based microbroth dilution method (Rvb > […] ug/ml)
[17] = test system: Escherichia coli; test: Inhibition of NDM in Escherichia coli CDC-0452 assessed as piperacillin antibacterial activity at 16 ug/ml after 16 to 20 hrs by CLSI-based microbroth dilution method (Rvb > […] ug/ml)
[18] = test system: Pseudomonas aeruginosa; test: Inhibition of VIM in Pseudomonas aeruginosa CDC-0457 assessed as cefepime antibacterial activity at 8 ug/ml after 16 to 20 hrs by CLSI-based microbroth dilution method
[19] = test system: Pseudomonas aeruginosa; test: Inhibition of VIM in Pseudomonas aeruginosa CDC-0457 assessed as meropenem antibacterial activity at 4 ug/ml after 16 to 20 hrs by CLSI-based microbroth dilution method
[20] = test system: Klebsiella pneumoniae; test: Inhibition of KPC-2/SHV12/TEM-1 in Klebsiella pneumoniae CDC-0361 assessed as meropenem antibacterial activity at 4 ug/ml after 16 to 20 hrs by CLSI-based microbroth dilution method (reference value: […] ug/ml)
[21] = test system: Pseudomonas aeruginosa; test: Inhibition of KPC-2/PDC-42 in Pseudomonas aeruginosa CDC-0356 assessed as piperacillin antibacterial activity at 16 ug/ml after 16 to 20 hrs by CLSI-based microbroth dilution method (Rvb > […] ug/ml)
[22] = test system: Klebsiella pneumoniae; test: Inhibition of VIM-27/CTX-M-15/SHV-11/OXA-1 in Klebsiella pneumoniae CDC-0040 assessed as cefepime antibacterial activity at 8 ug/ml after 16 to 20 hrs by CLSI-based microbroth dilution method
[23] = test system: Pseudomonas aeruginosa; test: Inhibition of VIM in Pseudomonas aeruginosa CDC-0457 assessed as piperacillin antibacterial activity at 16 ug/ml after 16 to 20 hrs by CLSI-based microbroth dilution method
[24] = test system: Klebsiella pneumoniae; test: Inhibition of KPC-2 in Klebsiella pneumoniae assessed as meropenem antibacterial activity at 4 ug/ml after 16 to 20 hrs by CLSI-based microbroth dilution method (Rvb >= […] ug/ml)
[25] = test system: Escherichia coli; test: Inhibition of NDM in Escherichia coli CDC-0452 assessed as meropenem antibacterial activity at 4 ug/ml after 16 to 20 hrs by CLSI-based microbroth dilution method (reference value: […] ug/ml)
[26] = Inhibition of bacterial AmpC using nitrocefin as substrate preincubated for 15 mins followed by susbtrate addition and measured after 10 mins by spectrophotometric method; design: species or system Bacteria
[27] = test system: Klebsiella pneumoniae; test: Inhibition of OXA-48 in Klebsiella pneumoniae assessed as meropenem antibacterial activity at 4 ug/ml after 16 to 20 hrs by CLSI-based microbroth dilution method (Rvb >= […] ug/ml)
[28] = test system: Escherichia coli; test: Inhibition of NDM in Escherichia coli CDC-0452 assessed as cefepime antibacterial activity after 16 to 20 hrs by CLSI-based microbroth dilution method (reference value: […] ug/ml)
[29] = test system: Klebsiella pneumoniae ATCC BAA-1705; test: Inhibition of KPC-2 in Klebsiella pneumoniae ATCC BAA 1705 assessed as meropenem antibacterial activity at 4 ug/ml after 16 to 20 hrs by CLSI-based microbroth dilution method (reference value: […] ug/ml)
[30] = test system: Klebsiella pneumoniae; test: Inhibition of OXA-232/OXA-9/TEM-1A/CTX-M-15/OXA-1 in Klebsiella pneumoniae CDC-0066 assessed as piperacillin antibacterial activity at 16 ug/ml after 16 to 20 hrs by CLSI-based microbroth dilution method (Rvb > […] ug/ml)
[31] = molecular target: Beta-lactamase VIM-2 (Pseudomonas aeruginosa) (UniProt Q9K2N0); test: Inhibition of VIM-2 in Pseudomonas aeruginosa assessed as meropenem antibacterial activity at 4 ug/ml after 16 to 20 hrs by CLSI-based microbroth dilution method (Rvb >= […] ug/ml)
[32] = test system: Escherichia coli; test: Inhibition of NDM-1/CMY-6/OXA-1 in Escherichia coli CDC-0055 assessed as piperacillin antibacterial activity at 16 ug/ml after 16 to 20 hrs by CLSI-based microbroth dilution method; outline: as §1
[33] = test system: Klebsiella pneumoniae; test: Inhibition of KPC-2/SHV12/TEM-1 in Klebsiella pneumoniae CDC-0361 assessed as piperacillin antibacterial activity at 16 ug/ml after 16 to 20 hrs by CLSI-based microbroth dilution method (Rvb > […] ug/ml)

## CO/N=C(\C(=O)N[C@@H]1C(=O)N2C(C(=O)[O-])=C(C[N+]3(C)CCCC3)CS[C@H]12)c1csc(N)n1
[1]
  AUC(0-inf): 15800 ng·h/mL

## NCc1ccc(CC(=O)N[C@H]2Cc3cccc(C(=O)O)c3OB2O)cc1
[2]
  MIC: > 16 µg/mL
[3]
  MIC: 4 µg/mL (≈ 11.3 µM)
[4]
  MIC: 4 µg/mL (≈ 11.3 µM)
[5]
  MIC: 1 µg/mL (≈ 2.82 µM)
[6]
  MIC: 1 µg/mL (≈ 2.82 µM)
[7]
  MIC: 4 µg/mL (≈ 11.3 µM)
[8]
  MIC: > 16 µg/mL
[9]
  MIC: 2 µg/mL (≈ 5.65 µM)
[10]
  MIC: 7.9 ng/mL (≈ 0.0223 µM)
[11]
  IC50: 270 nM
[12]
  MIC: 0.06 µg/mL (≈ 0.169 µM)
[13]
  IC50: 1800 nM
[14]
  IC50: 40 nM
[15]
  MIC: 2 µg/mL (≈ 5.65 µM)
[16]
  MIC: 4 µg/mL (≈ 11.3 µM)
[17]
  MIC: 8 µg/mL (≈ 22.6 µM)
[18]
  MIC: 8 µg/mL (≈ 22.6 µM)
[19]
  MIC: > 16 µg/mL
[20]
  MIC: 7.9 ng/mL (≈ 0.0223 µM)
[21]
  MIC: 2 µg/mL (≈ 5.65 µM)
[22]
  MIC: > 16 µg/mL
[23]
  MIC: > 16 µg/mL
[24]
  MIC: 0.5 µg/mL (≈ 1.41 µM)
[25]
  MIC: 2 µg/mL (≈ 5.65 µM)
[26]
  IC50: 12 nM
[27]
  MIC: 1 µg/mL (≈ 2.82 µM)
[28]
  MIC: 2 µg/mL (≈ 5.65 µM)
[29]
  MIC: 7.9 ng/mL (≈ 0.0223 µM)
[30]
  MIC: > 16 µg/mL
[31]
  MIC: 8 µg/mL (≈ 22.6 µM)
[32]
  MIC: 16 µg/mL (≈ 45.2 µM)
[33]
  MIC: 0.5 µg/mL (≈ 1.41 µM)

Reference: ChEMBL document CHEMBL4354828, “Discovery of Taniborbactam (VNRX-5133): A Broad-Spectrum Serine- and Metallo-β-lactamase Inhibitor for Carbapenem-Resistant Bacterial Infections” (J Med Chem, 2020)
